Measured values taken from paper PMC5357090 (Saudi Pharmaceutical Journal : SPJ, 2016).
pIC50: −log10 of the molar value. Where two headings read alike, the source gives them in different places.

Assays:
HeLa = assay: In vitro anticancer activity, MTT assay, HeLa; format: cell-based, human; settings: for pIC50: Homo sapiens, HeLa, 48 h; for anticancer activity against HeLa cells (in words): MTT, 48 h exposure, compared with the standard cisplatin
In short: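 HeLa cells came from NCCS and were kept in MEM with 10% FBS at 37 °C and 5% CO2. Cells were seeded at 10,000/well in 5% FBS medium and left 24 h to attach. DMSO solutions were diluted in serum-free medium to 6.25–100 µM (five concentrations) and applied for 48 h, in triplicate. MTT was added for 4 h at 37 °C, formazan dissolved in DMSO, and A570 read. % inhibition was taken against untreated control. IC50 came from nonlinear regression against log concentration.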

MCF-7 = assay: In vitro anticancer activity, MTT assay, MCF-7; format: cell-based; settings: for pIC50: Homo sapiens, MCF7, 48 h, read-out: IC50 MCF-7; for anticancer activity against MCF-7 cells (in words): MTT, 48 h exposure, compared with the standard cisplatin
α-amylase = assay: α-Amylase assay; format: biochemical; settings: compared to the standard acarbose; 50-1000 μm
In short: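 α-Amylase was used at 0.1 mg/mL in PBS (0.02 mol/L, pH 6.8). Enzyme was preincubated with the test solution at 37 °C for 5 min. The reaction was started with 1.0% (w/v) starch. It was stopped with DNS reagent (1% dinitrosalicylic acid, 0.05% Na2SO3, 1% NaOH), then heated at 100 °C for 5 min and cooled to room temperature. Absorbance was read at 540 nm.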

[1] = read-out: IC50 values, range over MCF-7 and HeLa cells

Row | SMILES | pIC50 (HeLa; read-out: IC50 HeLa) | anticancer activity against HeLa cells (in words) (HeLa) | pIC50 (MCF-7) | anticancer activity against MCF-7 cells (in words) (MCF-7) | pIC50 (HeLa; [1]) | inhibitory activity against α-amylase (in words) (α-amylase)
1 | CC(C)(C)c1ccc(S(=O)(=O)Nc2cccc(-c3nnc(C4CCCCC4)o3)c2)cc1 [Compound 8b, 4-tert-Butyl-N-[3-(5-cyclohexyl-[1,3,4]oxadiazol-2-yl)-phenyl]-benzenesulphonamide] | 4.20 | good activity | 4.22 | good activity |  | 
2 | O=C(Nc1cccc(-c2nnc(C3CCCCC3)o2)c1)c1ccco1 [Compound 7h, Furan-2-carboxylic acid [3-(5-cyclohexyl-[1,3,4]oxadiazol-2-yl)-phenyl]-amide] | ≤ 4.00 |  | ≤ 4.00 |  |  | 
3 | Cc1ccc(C(=O)Nc2cccc(-c3nnc(C4CCCCC4)o3)c2)cc1 [Compound 7b, N-[3-(5-Cyclohexyl-[1,3,4]oxadiazol-2-yl)-phenyl]-4-methyl-benzamide] | ≤ 4.00 |  | ≤ 4.00 |  |  | 
4 | COc1cccc(NC(=O)Nc2cccc(-c3nnc(C4CCCCC4)o3)c2)c1 [Compound 6c, 1-[3-(5-Cyclohexyl-[1,3,4]oxadiazol-2-yl)-phenyl]-3-(3-methoxy-phenyl)-urea] | 4.34 | significant activity | 4.54 | significant activity | 4.34 to 4.63 | 
5 | O=S(=O)(Nc1cccc(-c2nnc(C3CCCCC3)o2)c1)c1cc(Cl)cc(Cl)c1 [Compound 8c, 3,5-Dichloro-N-[3-(5-cyclohexyl-[1,3,4]oxadiazol-2-yl)-phenyl]-benzenesulphonamide] | ≤ 4.00 |  | ≤ 4.00 |  |  | better than all other compounds
6 | O=C(Nc1cccc(-c2nnc(C3CCCCC3)o2)c1)C1CCCC1 [Compound 7g, Cyclopentane carboxylic acid [3-(5-cyclohexyl-[1,3,4]oxadiazol-2-yl)-phenyl]-amide] | ≤ 4.00 |  | ≤ 4.00 |  |  | moderate activities
7 | O=C(C=Cc1ccco1)Nc1cccc(-c2nnc(C3CCCCC3)o2)c1 [Compound 7i, N-[3-(5-Cyclohexyl-[1,3,4]oxadiazol-2-yl)-phenyl]-3-furan-2-yl-acrylamide] | ≤ 4.00 |  | ≤ 4.00 |  |  | 
8 | O=C(Nc1cccc(-c2nnc(C3CCCCC3)o2)c1)c1cnccn1 [Compound 7e, Pyrazine-2-carboxylic acid [3-(5-cyclohexyl-[1,3,4]oxadiazol-2-yl)-phenyl]-amide] | ≤ 4.00 |  | ≤ 4.00 |  |  | moderate activities
9 | O=C(Nc1cccc(-c2nnc(C3CCCCC3)o2)c1)c1cc(F)cc(F)c1 [Compound 7d, N-[3-(5-Cyclohexyl-[1,3,4]oxadiazol-2-yl)-phenyl]-3,5-difluoro-benzamide] | 4.23 | good activity | 4.20 | good activity |  | moderate activities
10 | O=C(Nc1ccc(F)cc1)Nc1cccc(-c2nnc(C3CCCCC3)o2)c1 [Compound 6a, 1-[3-(5-Cyclohexyl-[1,3,4]oxadiazol-2-yl)-phenyl]-3-(4-fluoro-phenyl)-urea] | 4.10 | good activity | 4.09 | good activity |  | moderate activities
11 | Cc1ccc(NC(=O)Nc2cccc(-c3nnc(C4CCCCC4)o3)c2)cc1 [Compound 6b, 1-[3-(5-Cyclohexyl-[1,3,4]oxadiazol-2-yl)-phenyl]-3-p-tolyl-urea] | 4.52 | significant activity | 4.63 | significant activity | 4.34 to 4.63 | moderate activities
12 | Cc1ccc(S(=O)(=O)Nc2cccc(-c3nnc(C4CCCCC4)o3)c2)cc1 [Compound 8a, N-[3-(5-Cyclohexyl-[1,3,4]oxadiazol-2-yl)-phenyl]-4-methyl-benzenesulphonamide] | ≤ 4.00 |  | ≤ 4.00 |  |  | 
13 | O=C(Nc1cccc(-c2nnc(C3CCCCC3)o2)c1)c1ccc(Cl)cc1 [Compound 7a, 4-Chloro-N-[3-(5-cyclohexyl-[1,3,4]oxadiazol-2-yl)-phenyl]-benzamide] | ≤ 4.00 |  | ≤ 4.00 |  |  | 
14 | O=C(Cc1ccccc1F)Nc1cccc(-c2nnc(C3CCCCC3)o2)c1 [Compound 7c, N-[3-(5-Cyclohexyl-[1,3,4]oxadiazol-2-yl)-phenyl]-2-(2-fluoro-phenyl)acetamide] | 4.10 | good activity | 4.11 | good activity |  | 
15 | O=C(Cc1c[nH]c2ccccc12)Nc1cccc(-c2nnc(C3CCCCC3)o2)c1 [Compound 7f, N-[3-(5-Cyclohexyl-[1,3,4]oxadiazol-2-yl)-phenyl]-2-(1H-indol-3-yl)-acetamide] | 4.00 |  | ≤ 4.00 |  |  | better than all other compounds
